Measurements taken from the EternaBench riboswitch data.

Test system: MS2 coat protein
Experiment: apparent Kd, MS2 coat protein; higher = weaker binding; RNA-MaP array; FMN 200 µM where present
Outline: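 The apparent Kd is the median of filtered binding-curve fits, one per cluster, to green signal normalised to red-channel RNA signal and control-cluster median Fmax. The clusters were on Illumina sequencing chips, and stalled E. coli RNA polymerase had transcribed the designs on them. Titration used SNAP-549-labelled MS2 coat protein from 0.7 or 1.5 nM, doubling to 3 µM, without and then with constant ligand, in 100 mM Tris-HCl pH 7.5, 80 mM KCl, 4 mM MgCl2, BSA, DTT, yeast tRNA and Tween-20.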

[1] = designed as: ON switch for flavin mononucleotide, no ligand
[2] = ligand present: flavin mononucleotide, designed as: ON switch for flavin mononucleotide
[3] = designed as: OFF switch for flavin mononucleotide, no ligand
[4] = ligand present: flavin mononucleotide, designed as: OFF switch for flavin mononucleotide

Row | Sequence | apparent Kd [1] [nM] | apparent Kd [2] [nM] | apparent Kd [3] [nM] | apparent Kd [4] [nM]
1 | UUUUCGAACCGAGGAUAUCCUUAUAAGAAACAUGAGGAUCACCCAUGUAAAGGGAAUUAUUUGUAGGAGAAGGCGGAUUUUGUU | 44.4 | 29.9 |  | 
2 | CUUGUUUAUGUGAGGAUAUACUGUUAGUAUAGUUUGUAGAAGGUACAUGAGGAUCACCCAUGUUUAUUACUCUU |  |  | 13.7 | 13.8
3 | UCUCUUCUGUAGAAGGCCCAACUUGUGAAGGCAACGAUGCUAUAGAAGUAGGGAGGAUAUACAUGAGGAUCACCCAUGUAGGAA |  |  | 9.28 | 13.4
4 | AAAAGACAUGAGGAUCACCCAUGUCAAGACGUGGGAGGAUAUGUAUGGAAACCAGACUGUACAGAAGGCCUCUGUC | 57 | 70.5 |  | 
5 | UUAUUUAUGCAAGGAUAUCAAUUAUAUACAAAUCCAACAUGAGGAUCACCCAUGUUUUAUUUUUUUGAGAAGGUGUAUUGUCAG | 36.1 | 40.5 |  | 
6 | CGCCAUUUAACAACGGCGCGGUCGAGAAGGGUACAUGAGGAUCACCCAUGUCACGUUCCUCCUGUACAGGAUAUCGUACGGGUA |  |  | 67 | 146
7 | AGAUGACGAUGUCAUCUUCGUCGGACAUGAGGAUCACCCAUGUAGGAUAUGCUACUCAAAGAGUAGCAGAAGGACAUGUGUCUU |  |  | 24.6 | 92.1
8 | GUCCUACAUGAGGAUCACCCAUGUGAGGAUAUGUGGUUAGCUGCUAGGUAGUUAGUAUGCAGAAGGUACGUGAA |  |  | 14.8 | 15.5
9 | CUAGUAUAUCAGGAUAUGAUUUUGUGUAGUUGGUCAGAAGGGAUGACAUGAGGAUCACCCAUGUUAAGGAGUGA |  |  | 122 | 146
10 | GGAUAGGACAGAGGAUAUACGUGCUAGAGAUACUAGCAAAAUUUCCUCACAUGAGGAUCACCCAUGUAGAAGGGUGUCCUAUCG |  |  | 12.9 | 12.7
11 | CGAUAAAGCUGAGGAUAUGAGAAUAGAAAGAAAUCAGAAGGCAGACAUGAGGAUCACCCAUGUGAGUUCUCGAGAUUACAUGGU |  |  | 250 | 529
12 | GUUUAGUGAGGAUAUGUGGCGUCGAUCGAGCGCGGUCUGCUACAGAAGGCACAUGAGGAUCACCCAUGUUUCUC |  |  | 258 | 371
13 | AGAAACUACGAGAAGGACAUGUGGUCCUUCAGUUACAUGAGGAUCACCCAUGUAGGAUAUCGUAGUUUCAGGAUCGUGAGAUCA |  |  | 40.8 | 12.3
14 | CUGAUGUUAGGAUAUCAGGCGCCCGCCACUGGCAAAGCGCAUGAGAAGGGACAUGAGGAUCACCCAUGUAGUAA |  |  | 28.2 | 47.6
15 | GCCAGGAUGUAAGGAUAUGCUGAGGAAUACUCAGCAGAAGGUACAUGAGGAUCACCCAUGUAAUCCAAUAAUAAAUAACCUGGC |  |  | 11.3 | 23.4
16 | GGAUGUCAAAGACAUCCUUAACGAACAUGAGGAUCACCCAUGUAGGAUAUGCUACUCAAAGAGUAGCAGAAGGACAUGUGCCUU |  |  | 34.5 | 270
17 | UUACUAUUGGAGAAGGCUCGAUAAUAUAUAAAGGGAGGAUAUCCAACAUGAGGAUCACCCAUGUUUCACCCAUAUGAGGAUCAC |  |  | 14.8 | 15.7
18 | GUGUAGACAGGAUAUGCUUUGAGCGUAUGAGAGUAGGCUCGACAUGAGGAUCACCCAUGUAGAAGGGUCUACAC |  |  | 12.4 | 13.2

Row | Sequence | apparent Kd [1] [nM] | apparent Kd [2] [nM] | apparent Kd [3] [nM] | apparent Kd [4] [nM]
19 | GUGUAGUGAGGAUAUACAUGAGGAUCACCCAUGUGAAUAAGAUAGAAUAAGAUAAAGUGUAGAAGGUAUAGUGU |  |  | 53.2 | 35.3
20 | GCGUUCUUGUAGAAGGUACAUACAAUCUCUUUUUAACACAUGACACAUGAGGAUCACCCAUGUUGUAAGGAUAUACAUGAACGC | 8.7 | 8.86 |  | 
21 | UUGAACAUAGGAUAUAGUUGUUUGUACAUGAGGAUCACCCAUGUUAGGGAUGUUUUGUUUCUAGAAGGAUGUUGAU |  |  | 170 | 80.3
22 | UUUUAGAGAGGAUAUAUAAAGUGAAACAUGAGGAUCACCCAUGUAAUUUUAUGGAUGUAAAUAGAAGGCUCAUUUA |  |  | 33.3 | 28.6
23 | GGUCCAUCAUGAGGAUAUGGCACCUUAUUGGUGCCAGAAGGCAUGUCUAUAGACAUGAGGAUCACCCAUGUAAUAAAGUGGACC | 922 | 49.3 |  | 
24 | GCGCUGCGAGGAUAUACAUGAGGAUCACCCAUGUGUCGGCAGCCAUGCUAGUACAAAUGUAGAAGGCGCGUAAA |  |  | 16.8 | 17.8
25 | UUGAAUUUAAACAUGAGGAUCACCCAUGUGUCAUAGUUGACAUAGGAUAUGCUUAUACUUUGAAAGCAGAAGGAUGACGAUACU | 41.3 | 10.1 |  | 
26 | AUCAGCUCGUCAGGAUAUACGUCACUGCGUCAGCACUGUGGUAAGAUCACAUGAGGAUCACCCAUGUAGAAGGGACGAGCUGAU |  |  | 17.7 | 172
27 | CUCUGCCGGCAGGAUAUUAGGUUACGAUGACGUUGAGAAGGGCUGACAUGAGGAUCACCCAUGUAGGGCUCCAU |  |  | 18.8 | 24.5
28 | UAUAUAUAGUAAGGAUAUGUAUUUAUUUUACAAACAGAAGGUACUGACAUGAGGAUCACCCAUGUUUUAGUGUGGGCAUGUAGA |  |  | 61.1 | 76.1
29 | CCUAUGUGAGGAUAUCACUGGUCUUUUCAUUGGAUGAUUAGUGAGAAGGCACAUGAGGAUCACCCAUGUCGGUG |  |  | 28.9 | 24.2
30 | AAUUAAUUAAUUAAGUACAUGAGGAUCACCCAUGUAAGUGAUCAGGAUAUCAGCUCGAUUAGAGCUGAGAAGGGAUCCAUGUAC | 531 | 303 |  | 
31 | CUGUCCCAAGGAUAUACAUCAGUCCCAGGGUGCCGCAUAAGACAUGAGGAUCACCCAUGUAGAAGGUGGAGACC |  |  | 96.7 | 92.6
32 | UACCACGACAACGCGGUAUCACAUGAGGAUCACCCAUGUUCACAGGAUAUGCGAUAGCCAACGAAGCAGAAGGGUGAUUACUUA | 70.2 | 158 |  | 
33 | UGAGGACAUGAGGAUCACCCAUGUAAGGAUAUGCGGAGAGAUUGGAGAGGUCGAGGAGGCAGAAGGUACAGGAC |  |  | 143 | 74.7
34 | CGCAUGCGUAGAAUUAGCUGCUGACAGGAUAUGACAUGAGGAUCACCCAUGUGAUUUAAGAAGAGUCAGAAGGGUCACGAUGCG |  |  | 7.8 | 13.5
35 | UUUCUACAUGAGGAUCACCCAUGUCAACAAAGUCGAGGAUAUGGGCAUAUUAUCUUAUUUCCAGAAGGCGAUUUCU | 145 | 29.5 |  | 
36 | GCAGCACAGAUUUACAUGAGGAUCACCCAUGUCUAUUGAGAUGAGGAUAUGCAUCGAAUGAAGUUGCAGAAGGCAUUGUGCUGC | 7.51 | 6 |  | 
